Measured values from ChEMBL document CHEMBL1140391, “8-Substituted 3,4-dihydroquinolinones as a novel scaffold for atypical antipsychotic activity” (Bioorg Med Chem Lett, 2005).

Columns and labels:
[1] = biological target: 5-hydroxytryptamine receptor 2A (Homo sapiens, UniProt P28223); assay: Binding affinity for 5-hydroxytryptamine 2A receptor expressed in 3T3 cells; type: cell-based
Method in brief: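 [³H]Ketanserin displacement on membranes of Swiss 3T3 cells expressing human 5-HT2A receptors. Incubation was 120 min across varying compound concentrations. Nonspecific binding came from high unlabeled ketanserin. Bound and free label were separated by vacuum filtration, and bound label was quantified by liquid scintillation. Percent inhibition of specific binding was fitted by nonlinear regression to give IC₅₀, then converted to Ki with Cheng–Prusoff.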

[2] = biological target: D(2) dopamine receptor (Homo sapiens, UniProt P14416); assay: Binding affinity against Dopamine receptor D2 expressed in CHO cells; type: cell-based
Method in brief: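 Radioligand binding with [³H]spiperone on membranes of CHO cells expressing human DA D₂ receptors. Membranes and radioligand were incubated 120 min with or without varying compound concentrations. Haloperidol at high concentration defined nonspecific binding. Bound label was separated by vacuum filtration and counted by liquid scintillation. IC₅₀ was fitted by nonlinear regression and converted to Ki with Cheng–Prusoff.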

5-hydroxytryptamine receptor 2A, sequence (P28223 whole entry): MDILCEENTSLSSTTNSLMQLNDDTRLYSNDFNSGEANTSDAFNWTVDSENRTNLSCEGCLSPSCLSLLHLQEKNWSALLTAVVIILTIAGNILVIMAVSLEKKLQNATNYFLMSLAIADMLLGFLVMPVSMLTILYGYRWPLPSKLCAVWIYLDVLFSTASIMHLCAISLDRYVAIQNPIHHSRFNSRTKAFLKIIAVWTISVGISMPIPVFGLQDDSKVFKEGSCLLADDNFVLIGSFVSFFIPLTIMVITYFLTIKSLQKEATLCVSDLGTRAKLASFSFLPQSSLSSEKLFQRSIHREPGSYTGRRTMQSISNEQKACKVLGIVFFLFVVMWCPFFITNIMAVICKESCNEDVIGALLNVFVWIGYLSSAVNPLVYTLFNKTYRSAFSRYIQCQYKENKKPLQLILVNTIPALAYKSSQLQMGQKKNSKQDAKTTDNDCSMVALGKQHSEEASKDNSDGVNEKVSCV
D(2) dopamine receptor, sequence (P14416 whole entry): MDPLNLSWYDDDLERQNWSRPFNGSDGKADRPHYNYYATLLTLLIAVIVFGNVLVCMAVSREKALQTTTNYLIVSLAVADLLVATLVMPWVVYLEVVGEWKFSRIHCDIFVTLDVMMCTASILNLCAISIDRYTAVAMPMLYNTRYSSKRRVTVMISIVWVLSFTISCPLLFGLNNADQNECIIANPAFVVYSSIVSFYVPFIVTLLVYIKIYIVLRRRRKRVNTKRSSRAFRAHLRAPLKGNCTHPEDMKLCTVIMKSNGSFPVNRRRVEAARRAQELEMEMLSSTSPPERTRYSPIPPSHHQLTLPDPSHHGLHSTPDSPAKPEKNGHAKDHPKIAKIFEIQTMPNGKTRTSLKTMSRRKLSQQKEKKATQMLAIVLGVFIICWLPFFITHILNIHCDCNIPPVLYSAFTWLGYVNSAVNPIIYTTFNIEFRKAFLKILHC

Ki [1]	Ki [2]	Compound
0.18 nM	59 nM	CC1(C)CCNc2c(CCN3CCN(c4nsc5ccccc45)CC3)cccc21
0.05 nM	> 100 nM	CC1CC(=O)Nc2c(CCN3CCN(c4nsc5ccccc45)CC3)cc(Cl)cc21 (configuration not stated)
0.61 nM	16 nM	CC1CCN(C(=O)c2ccccc2)c2c(CCN3CCN(c4nsc5ccccc45)CC3)cccc21 (configuration not stated)
1.06 nM	73 nM	CC1Cc2cccc(CCN3CCN(c4nsc5ccccc45)CC3)c2NC1=O (configuration not stated)
0.32 nM	17 nM	CC(=O)N1CCC(C)c2c(C)ccc(CCN3CCN(c4noc5ccccc45)CC3)c21 (configuration not stated)
0.59 nM	25 nM	CC1CCN(C(=O)C2CCCCC2)c2c(CCN3CCN(c4nsc5ccccc45)CC3)cccc21 (configuration not stated)
0.17 nM	15 nM	CC1CC(=O)Nc2c(CCN3CCN(c4nsc5ccccc45)CC3)cc(F)cc21 (configuration not stated)
0.75 nM	12 nM	CC(=O)N1CCC(C)c2c(C)ccc(CCN3CCN(c4nsc5ccccc45)CC3)c21 (configuration not stated)
0.28 nM	35 nM	Cc1cc(CCN2CCN(c3noc4ccccc34)CC2)c2c(c1)C(C)CC(=O)N2 (configuration not stated)
1.07 nM	4 nM	COc1cccc(CC(=O)N2CCC(C)c3cccc(CCN4CCN(c5nsc6ccccc56)CC4)c32)c1 (configuration not stated)
0.31 nM	> 50 nM	CC(=O)N1CCC(C)c2cc(Cl)cc(CCN3CCN(c4nsc5ccccc45)CC3)c21 (configuration not stated)
0.28 nM	55 nM	CC1(C)CCNc2c(CCN3CCN(c4nsc5ccccc45)CC3)cc(F)cc21
0.3 nM	17 nM	CC(=O)N1CCC(C)c2cccc(CCN3CCN(c4nsc5ccccc45)CC3)c21 (configuration not stated)
0.29 nM	29 nM	CC(=O)N1CCC(C)c2cc(F)cc(CCN3CCN(c4noc5ccccc45)CC3)c21 (configuration not stated)
0.22 nM	21 nM	CC1CC(=O)Nc2c(CCN3CCN(c4nsc5ccccc45)CC3)cccc21 (configuration not stated)
0.28 nM	> 100 nM	CC1CC(=O)Nc2c(CCN3CCN(c4noc5ccccc45)CC3)cc(F)cc21 (configuration not stated)
0.28 nM	> 100 nM	O=C1CCc2cccc(CCN3CCN(c4nsc5ccccc45)CC3)c2N1
0.17 nM	81 nM	CC1CC(=O)N(C)c2c(CCN3CCN(c4nsc5ccccc45)CC3)cccc21 (configuration not stated)
0.44 nM	18 nM	CC(=O)N1CCC(C)c2cc(F)cc(CCN3CCN(c4nsc5ccccc45)CC3)c21 (configuration not stated)
190 nM	> 100 nM	CC1CC(=O)Nc2c(CCN3CCN(c4noc5ccccc45)CC3)cccc21 (configuration not stated)
2.23 nM	92 nM	CC1CC(=O)Nc2c(CCN3CCN(c4n[s+]([O-])c5ccccc45)CC3)cc(F)cc21 (configuration not stated)
0.18 nM	–	O=C1CC(c2ccccc2)c2cccc(CCN3CCN(c4nsc5ccccc45)CC3)c2N1 (configuration not stated)
2.15 nM	12 nM	CC(=O)N1CCC(c2ccccc2)c2cccc(CCN3CCN(c4nsc5ccccc45)CC3)c21 (configuration not stated)
0.13 nM	11 nM	Cc1ccc(CCN2CCN(c3nsc4ccccc34)CC2)c2c1C(C)CC(=O)N2 (configuration not stated)
